According to ChEMBL document CHEMBL4330069, “Boosting the efficacy of anti-MRSA β-lactam antibiotics via an easily accessible, non-cytotoxic and orally bioavailable FtsZ inhibitor” (Eur J Med Chem, 2019):
In brackets after ≈: the same amount, converted by molar mass.

Tests used:
Format in all cases: functional
[1] = test system: Staphylococcus aureus; assay: Antibacterial activity against multidrug-resistant Staphylococcus aureus isolate 2490 by broth microdilution assay
How it was run: (§1)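 Broth microdilution MIC per CLSI guidelines against clinical MRSA isolates, for β-lactams and test compound alone and in combination. Compounds were dissolved in DMSO. Growth was read by eye, in duplicate. FIC index = FIC(compound) + FIC(drug); synergy defined as FIC index ≤0.5.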

[2] = test system: Staphylococcus aureus; assay: Antibacterial activity against multidrug-resistant Staphylococcus aureus isolate 2901 by broth microdilution assay; how it was run: as §1
[3] = test system: Staphylococcus aureus; assay: Antibacterial activity against multidrug-resistant Staphylococcus aureus isolate 1749 by broth microdilution assay; how it was run: as §1
[4] = test system: Staphylococcus aureus; assay: Antibacterial activity against multidrug-resistant Staphylococcus aureus isolate 1402 by broth microdilution assay; how it was run: as §1
[5] = test system: Staphylococcus aureus; assay: Antibacterial activity against multidrug-resistant Staphylococcus aureus isolate 2728 by broth microdilution assay; how it was run: as §1
[6] = test system: Staphylococcus aureus; assay: Antibacterial activity against multidrug-resistant Staphylococcus aureus isolate 1717 by broth microdilution assay; how it was run: as §1
[7] = test system: Staphylococcus aureus; assay: Antibacterial activity against multidrug-resistant Staphylococcus aureus isolate 85 by broth microdilution assay; how it was run: as §1
[8] = test system: Staphylococcus aureus; assay: Synergistic antibacterial activity against multidrug-resistant Staphylococcus aureus isolate 254 in presence of amoxicillin by broth microdilution assay
How it was run: (§2)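 CLSI broth microdilution on clinical MRSA isolates. MICs were measured for the β-lactam alone, the test agent alone and the two combined. Compounds were dissolved in DMSO, and growth inhibition was scored by eye. FIC index is the sum, over both agents, of MIC in combination divided by MIC alone. An FIC index ≤0.5 was taken as synergy.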

[9] = test system: Staphylococcus aureus; assay: Synergistic antibacterial activity against multidrug-resistant Staphylococcus aureus isolate 2919 in presence of amoxicillin by broth microdilution assay; how it was run: as §2
[10] = test system: Staphylococcus aureus; assay: Synergistic antibacterial activity against multidrug-resistant Staphylococcus aureus isolate 1717 in presence of amoxicillin by broth microdilution assay
How it was run: (§3)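 Clinical MRSA isolate panel; compound and β-lactam tested alone and in combination by CLSI broth microdilution, compounds dissolved in DMSO, growth inhibition scored by eye, run in duplicate. FIC index = FIC(compound) + FIC(drug), each the MIC in combination divided by the MIC alone; an index ≤ 0.5 was called synergy.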

[11] = test system: Staphylococcus aureus; assay: Synergistic antibacterial activity against multidrug-resistant Staphylococcus aureus isolate 2490 in presence of methicillin by broth microdilution assay; how it was run: as §3
[12] = test system: Staphylococcus aureus; assay: Synergistic antibacterial activity against multidrug-resistant Staphylococcus aureus isolate 254 in presence of methicillin by broth microdilution assay; how it was run: as §2
[13] = test system: Staphylococcus aureus; assay: Synergistic antibacterial activity against multidrug-resistant Staphylococcus aureus isolate 358 in presence of methicillin by broth microdilution assay
[14] = test system: Staphylococcus aureus; assay: Synergistic antibacterial activity against multidrug-resistant Staphylococcus aureus isolate 200 in presence of methicillin by broth microdilution assay; how it was run: as §3
[15] = test system: Staphylococcus aureus; assay: Synergistic antibacterial activity against multidrug-resistant Staphylococcus aureus isolate 1449 in presence of methicillin by broth microdilution assay; how it was run: as §3
[16] = test system: Staphylococcus aureus; assay: Synergistic antibacterial activity against multidrug-resistant Staphylococcus aureus isolate 254 in presence of cloxacillin by broth microdilution assay; how it was run: as §2
[17] = test system: Staphylococcus aureus; assay: Synergistic antibacterial activity against multidrug-resistant Staphylococcus aureus isolate 1136 in presence of cloxacillin by broth microdilution assay; how it was run: as §3
[18] = test system: Staphylococcus aureus; assay: Synergistic antibacterial activity against multidrug-resistant Staphylococcus aureus isolate 2728 in presence of cloxacillin by broth microdilution assay; how it was run: as §2
[19] = test system: Staphylococcus aureus; assay: Synergistic antibacterial activity against multidrug-resistant Staphylococcus aureus isolate 358 in presence of cefuroxime by broth microdilution assay
[20] = test system: Staphylococcus aureus; assay: Synergistic antibacterial activity against multidrug-resistant Staphylococcus aureus isolate 2516 in presence of meropenem by broth microdilution assay; how it was run: as §2
[21] = test system: Staphylococcus aureus; assay: Synergistic antibacterial activity against multidrug-resistant Staphylococcus aureus isolate 358 in presence of meropenem by broth microdilution assay
[22] = test system: Staphylococcus aureus; assay: Synergistic antibacterial activity against multidrug-resistant Staphylococcus aureus isolate 200 in presence of meropenem by broth microdilution assay; how it was run: as §3
[23] = test system: Staphylococcus aureus; assay: Synergistic antibacterial activity against multidrug-resistant Staphylococcus aureus isolate 1344 assessed as fractional Inhibitory concentration index in presence of amoxicillin by broth microdilution assay
How it was run: (§4)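 CLSI broth microdilution run on clinical MRSA isolates with each β-lactam alone, the test agent alone, and the two combined; agents dissolved in DMSO. Growth inhibition was read by eye. FIC index = FIC(compound) + FIC(β-lactam), where each FIC is the MIC in combination divided by the MIC alone. An index ≤0.5 was taken as synergy.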

[24] = test system: Staphylococcus aureus; assay: Synergistic antibacterial activity against multidrug-resistant Staphylococcus aureus isolate 2901 assessed as fractional Inhibitory concentration index in presence of amoxicillin by broth microdilution assay
[25] = test system: Staphylococcus aureus; assay: Synergistic antibacterial activity against multidrug-resistant Staphylococcus aureus isolate 3411 assessed as fractional Inhibitory concentration index in presence of amoxicillin by broth microdilution assay
[26] = test system: Staphylococcus aureus; assay: Synergistic antibacterial activity against multidrug-resistant Staphylococcus aureus isolate 757 assessed as fractional Inhibitory concentration index in presence of amoxicillin by broth microdilution assay
[27] = test system: Staphylococcus aureus; assay: Synergistic antibacterial activity against multidrug-resistant Staphylococcus aureus isolate 2919 assessed as fractional Inhibitory concentration index in presence of amoxicillin by broth microdilution assay
[28] = test system: Staphylococcus aureus; assay: Synergistic antibacterial activity against multidrug-resistant Staphylococcus aureus isolate 2224 assessed as fractional Inhibitory concentration index in presence of amoxicillin by broth microdilution assay; how it was run: as §4
[29] = test system: Staphylococcus aureus; assay: Synergistic antibacterial activity against multidrug-resistant Staphylococcus aureus isolate 3589 assessed as fractional Inhibitory concentration index in presence of methicillin by broth microdilution assay
[30] = test system: Staphylococcus aureus; assay: Synergistic antibacterial activity against multidrug-resistant Staphylococcus aureus isolate 2490 assessed as fractional Inhibitory concentration index in presence of cloxacillin by broth microdilution assay; how it was run: as §4
[31] = test system: Staphylococcus aureus; assay: Synergistic antibacterial activity against multidrug-resistant Staphylococcus aureus isolate 256 assessed as fractional Inhibitory concentration index in presence of cloxacillin by broth microdilution assay
[32] = test system: Staphylococcus aureus; assay: Synergistic antibacterial activity against multidrug-resistant Staphylococcus aureus isolate 3411 assessed as fractional Inhibitory concentration index in presence of cloxacillin by broth microdilution assay
[33] = test system: Staphylococcus aureus; assay: Synergistic antibacterial activity against multidrug-resistant Staphylococcus aureus isolate 1402 assessed as fractional Inhibitory concentration index in presence of cloxacillin by broth microdilution assay; how it was run: as §4
[34] = test system: Staphylococcus aureus; assay: Synergistic antibacterial activity against multidrug-resistant Staphylococcus aureus isolate 2895 assessed as fractional Inhibitory concentration index in presence of cefuroxime by broth microdilution assay
[35] = test system: Staphylococcus aureus; assay: Synergistic antibacterial activity against multidrug-resistant Staphylococcus aureus isolate 2516 assessed as fractional Inhibitory concentration index in presence of cefuroxime by broth microdilution assay; how it was run: as §4
[36] = test system: Staphylococcus aureus; assay: Synergistic antibacterial activity against multidrug-resistant Staphylococcus aureus isolate 757 assessed as fractional Inhibitory concentration index in presence of cefuroxime by broth microdilution assay
[37] = test system: Staphylococcus aureus; assay: Synergistic antibacterial activity against multidrug-resistant Staphylococcus aureus isolate 1749 assessed as fractional Inhibitory concentration index in presence of cefuroxime by broth microdilution assay; how it was run: as §4
[38] = test system: Staphylococcus aureus; assay: Synergistic antibacterial activity against multidrug-resistant Staphylococcus aureus isolate 3589 assessed as fractional Inhibitory concentration index in presence of meropenem by broth microdilution assay
[39] = test system: Staphylococcus aureus; assay: Synergistic antibacterial activity against multidrug-resistant Staphylococcus aureus isolate 757 assessed as fractional Inhibitory concentration index in presence of meropenem by broth microdilution assay

Structure (SMILES): CCCCCCCCCNc1ccc(F)c(C(N)=O)c1F
- MIC [1]: 16 µg/mL (≈ 53.6 µM)
- MIC [2]: 512 µg/mL (≈ 1720 µM)
- MIC [3]: 2 µg/mL (≈ 6.7 µM)
- MIC [4]: 4 µg/mL (≈ 13.4 µM)
- MIC [5]: 128 µg/mL (≈ 429 µM)
- MIC [6]: 2 µg/mL (≈ 6.7 µM)
- MIC [7]: 1020 µg/mL (≈ 3430 µM)
- MIC [8]: 8 µg/mL
- MIC [9]: 8 µg/mL
- MIC [10]: 2 µg/mL
- MIC [11]: 4 µg/mL
- MIC [12]: 4 µg/mL
- MIC [13]: 2 µg/mL
- MIC [14]: 4 µg/mL
- MIC [15]: 2 µg/mL
- MIC [16]: 2 µg/mL
- MIC [17]: 2 µg/mL
- MIC [18]: 1 µg/mL
- MIC [19]: 2 µg/mL
- MIC [20]: 4 µg/mL
- MIC [21]: 16 µg/mL
- MIC [22]: 8 µg/mL
- fractional inhibitory concentration index (FICI) [23]: 1.1
- fractional inhibitory concentration index (FICI) [24]: 0.1
- fractional inhibitory concentration index (FICI) [25]: 2
- fractional inhibitory concentration index (FICI) [26]: 0.3
- fractional inhibitory concentration index (FICI) [27]: 0.5
- fractional inhibitory concentration index (FICI) [28]: 0.2
- fractional inhibitory concentration index (FICI) [29]: 0.5
- fractional inhibitory concentration index (FICI) [30]: 0.6
- fractional inhibitory concentration index (FICI) [31]: 0.1
- fractional inhibitory concentration index (FICI) [32]: 0.5
- fractional inhibitory concentration index (FICI) [33]: 0.8
- fractional inhibitory concentration index (FICI) [34]: 0.3
- fractional inhibitory concentration index (FICI) [35]: 0.1
- fractional inhibitory concentration index (FICI) [36]: 0.1
- fractional inhibitory concentration index (FICI) [37]: 1.1
- fractional inhibitory concentration index (FICI) [38]: 1.5
- fractional inhibitory concentration index (FICI) [39]: 4.1
